# Results collected from several papers.
# Lines come from different studies, so protocols differ.
# Target: Serine/threonine-protein kinase BRSK1 (BRSK1, Homo sapiens, UniProt Q8TDC3)
# Residues used in one study (Q8TDC3 1-778): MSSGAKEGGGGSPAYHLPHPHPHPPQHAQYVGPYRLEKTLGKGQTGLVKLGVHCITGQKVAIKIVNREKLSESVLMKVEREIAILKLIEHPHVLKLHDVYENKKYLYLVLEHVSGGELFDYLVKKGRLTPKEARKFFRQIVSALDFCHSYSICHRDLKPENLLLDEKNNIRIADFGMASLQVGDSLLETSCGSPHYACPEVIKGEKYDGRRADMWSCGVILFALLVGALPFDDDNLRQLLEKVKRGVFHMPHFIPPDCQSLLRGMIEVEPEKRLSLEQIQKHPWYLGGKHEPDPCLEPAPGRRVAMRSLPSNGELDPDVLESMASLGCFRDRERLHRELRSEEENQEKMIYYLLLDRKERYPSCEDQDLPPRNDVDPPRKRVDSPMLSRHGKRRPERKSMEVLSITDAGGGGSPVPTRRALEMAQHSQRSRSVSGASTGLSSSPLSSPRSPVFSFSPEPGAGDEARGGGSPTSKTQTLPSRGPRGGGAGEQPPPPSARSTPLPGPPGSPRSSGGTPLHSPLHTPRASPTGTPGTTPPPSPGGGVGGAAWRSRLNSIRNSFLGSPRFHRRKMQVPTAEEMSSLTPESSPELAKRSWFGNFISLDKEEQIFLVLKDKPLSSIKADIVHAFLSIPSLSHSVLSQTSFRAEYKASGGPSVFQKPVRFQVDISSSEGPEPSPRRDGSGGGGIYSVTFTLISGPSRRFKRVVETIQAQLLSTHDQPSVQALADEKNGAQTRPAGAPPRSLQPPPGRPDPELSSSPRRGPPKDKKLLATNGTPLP
SMILES,assay,conditions,quantity,value
Cc1cnc(NC2CCOCC2)nc1-n1cnc(C(=O)NC(CN)c2cc(F)cc(Cl)c2)c1 (stereo not drawn),"enzyme activity, inhibitor, radiometric",1 µM,remaining activity,77%
Cc1ccc(Nc2nccc(N(C)c3ccc4c(C)n(C)nc4c3)n2)cc1S(N)(=O)=O,"enzyme activity, inhibitor",0.3 µM,inhibition,18%
O=C(Nc1cnn(-c2csc(C(=O)NC3COC3)c2)c1)Nc1ccccc1Cl,"enzyme activity, inhibitor",5 µM,remaining activity,85.5%
NS(=O)(=O)c1cc(NC(=O)Cc2ccccc2)ccc1Oc1cccc(Cl)c1,"cell-free assay, competition with immobilised ligand",1 µM,remaining binding,91%
FC(F)c1nc2ccccc2n1-c1nc(N2CCOCC2)nc(N2CCOCC2)n1,"enzyme activity, inhibitor",10 µM,remaining activity,161%
Cc1ccc(C(=O)Nc2ccc(CN3CCN(C)CC3)c(C(F)(F)F)c2)cc1C#Cc1cnc2cccnn12,"enzyme activity, inhibitor",23.5 nM,remaining activity,83%
CNC(=O)c1cc(Oc2ccc(NC(=O)Nc3ccc(Cl)c(C(F)(F)F)c3)cc2)ccn1,"enzyme activity, inhibitor",10 µM,inhibition,20%
O=C(Nc1cccnn1)N1CCC(=Cc2cccc(Oc3ccc(C(F)(F)F)cn3)c2)CC1,"cell-free assay, competition with immobilised ligand",1 µM,remaining binding,73%
CC(C)(C)c1nc2c(s1)c1nc(N)ncc1c1ccc(NS(=O)(=O)c3c(F)cccc3F)c(F)c12,"enzyme activity, inhibitor, radiometric",1 µM,remaining activity,102%
COc1cc2ncnc(Nc3ccc(Oc4ccccc4)c(C)c3C)c2cc1OC,"enzyme activity, inhibitor",1 µM,inhibition,0%
COc1cc(Nc2cnc(C#N)c(O[C@H](C)CN(C)C)n2)ncc1-c1cnn(C)c1,"enzyme activity, inhibitor, radiometric",10 µM,remaining activity,53%
CC1=C(C#N)C(c2ccc3c(c2)c(NC(=O)c2ccccc2C)nn3C)C(C#N)=C(C)N1,"cell-free assay, competition with immobilised ligand",1 µM,remaining binding,100%
Nc1nc(Nc2ccc(S(N)(=O)=O)cc2)nn1C(=O)c1c(F)cccc1F,cell-free assay,0.5 µM,remaining signal,49.2%
CNC(=O)c1ccc(Nc2ncc(C(F)(F)F)c(NCc3nccnc3N(C)S(C)(=O)=O)n2)cc1,"cell-free assay, competition with immobilised ligand",0.1 µM,remaining binding,100%
COc1cc(Cl)c(C(=O)N[C@@H](CN[C@H]2CC[C@@H](N)CC2)Cc2ccc(C#N)cc2)cc1-c1ccc(CN[C@H](C)c2ccc(C)cc2)o1,"enzyme activity, inhibitor",1 µM,remaining activity,100%
Cc1nc(Cc2cccc(C(F)(F)F)c2)sc1-c1ccc(C(N)=O)nc1,"cell-free assay, competition with immobilised ligand",1 µM,remaining binding,100%
O=C1NC(=O)c2cc(Nc3ccc(F)cc3)c(Nc3ccc(F)cc3)cc21,cell-free assay,0.5 µM,remaining signal,94.3%
Cc1sc(C(=O)NC2COC2)cc1-n1cc(NC(=O)Nc2c(F)cccc2Cl)cn1,"enzyme activity, inhibitor",10 µM,remaining activity,87.8%
CCN(CC)c1ccc(C2=NNC(=O)CC2C)cc1[N+](=O)[O-] (stereo not drawn),"enzyme activity, inhibitor",10 µM,remaining activity,131%
CC(C)(O)c1cncc(-c2nc3ccc(F)cc3n2C2CC2)c1,"cell-free assay, competition with immobilised ligand",1 µM,remaining binding,100%
Cc1cc(NC(=O)c2cccc3cc(-c4cccc5[nH]nc(N)c45)ccc23)ccc1F,"enzyme activity, inhibitor",0.1 µM,activity vs control,123%
CNc1cccc2cc(C(=O)Nc3ccc(C(=O)O)cc3)c(=O)[nH]c12,"enzyme activity, inhibitor",10 µM,inhibition,2.7%
Oc1cccc(-c2nc(N3CCOCC3)c3oc4ncccc4c3n2)c1,"enzyme activity, inhibitor",10 µM,remaining activity,109%
C[C@H](c1ccc(F)cc1)N(Cc1cccc(C(=O)O)c1)C(=O)c1cnc2ccccc2c1,"cell-free assay, competition with immobilised ligand",1 µM,remaining binding,100%
FC(F)(F)Oc1cccc(-c2cnc3ccc(-c4ccncc4)nn23)c1,"enzyme activity, inhibitor, radiometric",1 µM,activity vs control,103%
O=C(N1CCS(=O)(=O)CC1)N1C[C@H](c2ccc(OC(F)(F)F)cc2)C[C@H](c2nc(C3CC3)no2)C1,"cell-free assay, competition with immobilised ligand",1 µM,remaining binding,100%
CCN(CC)CCNC(=O)c1c(C)[nH]c(/C=C2\C(=O)Nc3ccc(F)cc32)c1C,"enzyme activity, inhibitor",10 µM,inhibition,82%
